Assay results from different studies.
Protocols differ between the studies behind these lines.
Target: NUAK family SNF1-like kinase 2 (NUAK2, Homo sapiens, UniProt Q9H093)
One construct used (Q9H093 1-628): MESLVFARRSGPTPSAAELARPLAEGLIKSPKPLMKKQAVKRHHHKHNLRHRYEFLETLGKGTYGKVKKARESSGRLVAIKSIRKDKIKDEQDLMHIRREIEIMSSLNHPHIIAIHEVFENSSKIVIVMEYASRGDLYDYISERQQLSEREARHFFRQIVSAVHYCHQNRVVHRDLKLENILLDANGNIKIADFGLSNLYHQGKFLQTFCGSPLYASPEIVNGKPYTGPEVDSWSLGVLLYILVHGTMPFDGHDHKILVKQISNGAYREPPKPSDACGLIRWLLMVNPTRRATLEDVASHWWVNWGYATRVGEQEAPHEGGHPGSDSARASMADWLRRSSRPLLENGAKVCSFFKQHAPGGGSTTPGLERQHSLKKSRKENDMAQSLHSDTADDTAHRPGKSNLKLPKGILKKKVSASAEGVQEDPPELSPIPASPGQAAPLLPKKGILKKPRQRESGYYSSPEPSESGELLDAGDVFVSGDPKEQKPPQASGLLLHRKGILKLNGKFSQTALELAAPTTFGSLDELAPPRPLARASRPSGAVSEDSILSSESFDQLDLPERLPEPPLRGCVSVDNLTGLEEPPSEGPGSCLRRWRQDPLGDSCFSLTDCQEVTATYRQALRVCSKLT

observed	technique	tested at	remaining binding [%]	Compound
binding		1 µM	92	CN(CCCC(F)(F)F)c1nccc(-c2cnn3ncccc23)n1
cell-free assay	competition with immobilised ligand	1 µM	100	CS(=O)(=O)NCC[C@H](NC(=O)c1cncc2c1cnn2-c1ccc(F)cc1)c1ccnc(S(C)(=O)=O)c1
binding	competition with immobilised ligand	50 nM	89	C[C@@H]1CN(c2ccc3ncc(-c4ccc5[nH]nc(C6CC6)c5c4)n3n2)C[C@H](C)O1
binding		1 µM	83	CN(C)c1nccc(-c2cnc3ncccn23)n1
cell-free assay	competition with immobilised ligand	1 µM	100	CCCCN(CCCC)C(=O)CN1C[C@@H](c2cc(OC)c3c(c2)OCO3)[C@H](C(=O)O)[C@H]1CC(C)(C)CCC
binding		1 µM	79	C[C@H]1CCN(c2nccc(-c3cnn4ncccc34)n2)C1
binding	competition with immobilised ligand	1 µM	70	O=C(NCC1CCOCC1)c1n[nH]cc1NC(=O)c1c(F)cccc1F
binding	competition with immobilised ligand	1 µM	0.4	O=C(c1ccc(Nc2ncc(Cl)c(-c3ccc(Cl)s3)n2)cc1)N1CCC(N2CCCC2)CC1
binding		1 µM	88	F[C@@H]1CCN(c2nccc(-c3cnn4ncccc34)n2)C1
cell-free assay	competition with immobilised ligand	5 µM	100	COc1ncc2cc3ccccc3nc2c1C#N
cell-free assay	competition with immobilised ligand	1 µM	100	O=C(N1CCS(=O)(=O)CC1)N1C[C@H](c2ccc(OC(F)(F)F)cc2)C[C@H](c2nc(C3CC3)no2)C1
binding	competition with immobilised ligand	1 µM	1	Cc1cnc(Nc2ccc(C(=O)N3CCC(N4CCCC4)CC3)cc2)nc1-c1cc2ccccc2s1
cell-free assay	competition with immobilised ligand	1 µM	76.4	COc1cccc(CNC(=O)c2nc3scc(COCc4ccc(C(=O)O)cc4)c3c(=O)[nH]2)c1
binding	competition with immobilised ligand	1 µM	0.85	O=C(NCCCN1CCOCC1)c1ccc(Nc2ncc(Cl)c(-c3ccc(Cl)s3)n2)cc1
binding	competition with immobilised ligand	1 µM	62	COc1cnc(Nc2cccc(S(N)(=O)=O)c2)nc1N1CCN(c2ccccc2)CC1
binding		1 µM	100	CN(C)c1nccc(-c2cnn3ncccc23)n1
cell-free assay	competition with immobilised ligand	10 µM	74	CC(C)(C)c1ccc(-c2nc(CBr)nn2-c2cccc(O)c2)cc1
binding	competition with immobilised ligand	1 µM	54	COc1cnc(Nc2cccc(S(N)(=O)=O)c2)nc1N1CCN(c2ccccc2)C(=O)C1
cell-free assay	competition with immobilised ligand	1 µM	100	C[C@H](NC(=O)c1cnc2n1[C@](C)(Cc1ccc(C#N)cc1)C(=O)N2c1cc(Cl)c(F)c(Cl)c1)C(=O)NC1(c2ccccn2)CC1
binding		1 µM	100	N[C@H]1CCN(c2nccc(-c3cnn4ncccc34)n2)C1
cell-free assay	competition with immobilised ligand	1 µM	100	CO[C@@H](C)c1c(Nc2ccc([C@@H](N(C)C(=O)C3CCS(=O)(=O)CC3)C(F)(F)F)cc2)cnc2cc(Cl)nn12
binding	competition with immobilised ligand	10 µM	17	c1cncc(-c2cccc(Nc3nccc(NC4CCCCC4)n3)c2)c1
